{"source": "paper PMC9716449", "about": "(International Journal of Tryptophan Research : IJTR, 2022)", "key": {"rhTDO [1]": {"target": "T1, rhTDO (Homo sapiens, UniProt P48775)", "T1 sequence (P48775 whole entry)": "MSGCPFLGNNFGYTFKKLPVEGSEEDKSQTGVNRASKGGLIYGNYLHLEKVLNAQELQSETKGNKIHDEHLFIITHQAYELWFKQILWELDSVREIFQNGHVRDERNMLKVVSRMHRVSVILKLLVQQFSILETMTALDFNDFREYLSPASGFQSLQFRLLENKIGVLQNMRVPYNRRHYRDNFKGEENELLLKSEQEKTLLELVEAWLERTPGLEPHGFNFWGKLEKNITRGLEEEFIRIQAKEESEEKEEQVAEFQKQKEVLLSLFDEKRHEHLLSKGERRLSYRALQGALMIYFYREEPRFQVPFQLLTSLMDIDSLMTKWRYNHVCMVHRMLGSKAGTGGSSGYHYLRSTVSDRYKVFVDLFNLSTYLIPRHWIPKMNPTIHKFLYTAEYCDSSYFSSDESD", "assay": "Kinetics analysis", "assay_type": "biochemical", "details": "Lineweaver-Burk plot; 680C91 0.5 and 1 μM, PVZB3001 1 and 2 μM", "how_it_was_run": "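Mode of inhibition was taken from Lineweaver–Burk plots of the recombinant human enzyme, plotting inverse initial rate against inverse L-Trp concentration with or without test compound. DMSO served as control.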"}, "A172 (TDO)": {"tested_on": "A172 (TDO)", "assay": "Cell-based Kyn production assay in A172 cells", "parameters": "species or system human", "details": "A172 cells expressing TDO", "how_it_was_run": "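TDO-dependent Kyn production: A172 cells were seeded and grown 24 h, exposed to test compound for 1 h, then given L-Trp (final 524 μM) without cytokine and cultured 24 h. Kyn was detected by Ehrlich reaction, adding aqueous 7% CCl₃COOH mixed 2:5 with 2% p-dimethylaminobenzaldehyde in acetic acid, and absorbance read at 460 nm. Triplicate samples; 3 independent experiments.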"}, "[2]": {"tested_on": "A172 cells expressing IDO1 and TDO", "assay": "Kyn production in A172 cells expressing IDO1 and TDO by IFN-γ stimulation", "assay_type": "cell-based, human", "details": "IFN-γ 10 ng/mL; 524 μM L-Trp, 24 hours", "how_it_was_run": "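A172 cells, grown 24 h after seeding, were given test compound 1 h before co-addition of L-Trp (final 524 μM) and IFN-γ (final 10 ng/mL) to express IDO1 and TDO. After 24 h, Kyn was quantified by Ehrlich reaction (CCl₃COOH plus p-dimethylaminobenzaldehyde in acetic acid) at 460 nm. IFN-γ-stimulated, DMSO-treated cells served as control. Triplicates; 3 independent experiments.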"}, "rhIDO1": {"target": "rhIDO1 (Homo sapiens, UniProt P14902)", "sequence (P14902 whole entry)": "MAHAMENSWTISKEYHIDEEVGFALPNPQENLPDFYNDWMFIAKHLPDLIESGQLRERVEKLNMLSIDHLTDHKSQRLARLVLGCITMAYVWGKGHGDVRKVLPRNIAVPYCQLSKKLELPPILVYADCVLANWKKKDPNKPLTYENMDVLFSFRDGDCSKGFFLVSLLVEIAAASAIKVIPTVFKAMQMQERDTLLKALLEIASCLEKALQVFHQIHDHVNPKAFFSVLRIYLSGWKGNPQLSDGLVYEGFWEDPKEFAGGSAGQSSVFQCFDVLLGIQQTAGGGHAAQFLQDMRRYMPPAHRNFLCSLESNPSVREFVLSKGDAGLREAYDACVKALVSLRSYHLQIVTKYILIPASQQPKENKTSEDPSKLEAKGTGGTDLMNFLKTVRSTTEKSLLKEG", "assay": "Enzyme assay", "assay_type": "biochemical", "details": "read-out: IC50 value on rhIDO1; cell-free; 200 μM L-Trp"}, "TDO [3]": {"tested_on": "TDO", "assay": "TDO mRNA expression in A172 cells", "assay_type": "cell-based, human", "details": "for TDO expression: mRNA and Western blot (Supplemental Figure 2)"}, "NK-92MI cells [4]": {"tested_on": "NK-92MI cells", "assay": "Granzyme B production assay in NK-92MI", "assay_type": "cell-based, human", "details": "NK-92MI treated with Kyn 72 h, then 5.5 h fresh medium; ELISA", "how_it_was_run": "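NK-92MI cells were pre-cultured for 72 h with Kyn, then moved to fresh medium without Kyn for 5.5 h. Culture supernatant was collected and granzyme B quantified with a human granzyme B ELISA following the kit protocol.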"}, "NK-92MI cells [5]": {"tested_on": "NK-92MI cells", "assay": "NK-92MI viability after addition of Kyn", "assay_type": "cell-based, human", "details": "72 h after addition of Kyn"}, "CT26-Ido1 tumors": {"tested_on": "CT26-Ido1 tumors", "assay": "Antitumor activity in mice bearing CT26-Ido1 tumors", "assay_type": "in vivo, mouse", "details": "oral, 50.0 mg/kg", "how_it_was_run": "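Female BALB/c mice (6 weeks) received 1 × 10⁵ CT26-Ido1 cells s.c. in the right and left dorsal regions. On day 6 they were randomised (n = 8) to vehicle or 12.5, 25 or 50 mg/kg p.o. once daily. Caliper diameters were taken every 2 days to day 14, with V = (W² × L)/2. Tumours were weighed on day 14 and %IR was taken from mean tumour weights versus vehicle. Body weight every 2 days was expressed relative to day 1. Tumour Kyn and Trp were measured by ELISA after dissociation in PBS.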"}, "rhTDO [6]": {"target": "T1, rhTDO", "assay": "Enzyme assay", "assay_type": "biochemical"}, "TDO [7]": {"tested_on": "TDO", "assay": "Western blot of TDO protein in A172 cells", "assay_type": "cell-based, human", "details": "at 1000 nM", "how_it_was_run": "(§1)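 Cells were lysed in RIPA buffer with protease inhibitors. Lysate (20–30 μg protein/lane) was separated by polyacrylamide gel electrophoresis and transferred to PVDF. Membranes were blocked with 5% skim milk or a signal-enhancing blocking reagent, then probed with primary antibody overnight at 4°C and secondary antibody 1 h at room temperature. Bands were visualised by ECL imaging.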"}, "ERK1/2": {"tested_on": "ERK1/2", "assay": "Western blot of ERK1/2 phosphorylation in A172 cells", "assay_type": "cell-based, human", "how_it_was_run": "as §1"}, "A172 cells": {"tested_on": "A172 cells", "assay": "Cell viability assay", "assay_type": "cell-based, human", "how_it_was_run": "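A172 cells were seeded and grown 24 h, then given test compound for 1 h before L-Trp (final 524 μM), with no IFN-γ. After 24 h of culture, WST-8 was added for 40–60 min at 37°C and absorbance read at 450 nm. Triplicate samples; 3 independent experiments.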"}}, "note": "“Also recorded” adds a separate entry of the source.", "data": [{"smiles": "Fc1ccc2c(/C=C/c3cccnc3)c[nH]c2c1", "note": "[680C91]", "values": [{"measurement": "Inhibition pattern against TDO", "setting": "rhTDO [1]", "value": "competitive inhibition"}, {"measurement": "Kyn production in A172 cells (in words)", "setting": "A172 (TDO)", "value": "reduced"}, {"measurement": "Kyn production in A172 cells expressing both IDO1 and TDO (in words)", "setting": "[2]", "value": "decreased Kyn production; also recorded: Partial inhibition of Kyn production"}, {"measurement": "IC50", "setting": "rhIDO1", "value": "> 10", "unit": "µM"}]}, {"smiles": "Cc1cc(C(=O)NOCCO)c(Nc2ccc(I)cc2F)n(C)c1=O", "note": "[AZD8330]", "values": [{"measurement": "TDO expression", "setting": "TDO [3]", "value": "reduction of TDO expression"}, {"measurement": "Kyn production in A172 cells (in words)", "setting": "A172 (TDO)", "value": "attenuated Kyn production"}]}, {"smiles": "Nc1ccccc1C(=O)CC(N)C(=O)O", "note": "(stereo not shown) [Kyn, Kynurenine]", "values": [{"measurement": "Granzyme B production", "setting": "NK-92MI cells [4]", "value": "reduced"}, {"measurement": "Viability of NK-92MI cells", "setting": "NK-92MI cells [5]", "value": "reduced"}]}, {"smiles": "Cn1c(=O)c(F)c(Nc2ccc(I)cc2F)c2c(=O)n(C[C@@H](O)CO)cnc21", "note": "[TAK-733]", "values": [{"measurement": "TDO expression", "setting": "TDO [3]", "value": "reduction of TDO expression"}, {"measurement": "Kyn production in A172 cells (in words)", "setting": "A172 (TDO)", "value": "attenuated Kyn production"}]}, {"smiles": "NS(=O)(=O)NCCNc1nonc1C(=NO)Nc1ccc(F)c(Br)c1", "note": "[epacadostat]", "values": [{"measurement": "Antitumor effect", "setting": "CT26-Ido1 tumors", "value": "moderate effect without statistical significance"}, {"measurement": "Kyn production in A172 cells expressing both IDO1 and TDO (in words)", "setting": "[2]", "value": "decreased Kyn production; also recorded: inhibited Kyn production more effectively"}, {"measurement": "Enzymatic activity of TDO", "setting": "rhTDO [6]; at 1 μM or higher concentrations", "value": "inhibited the enzymatic activity of TDO"}]}, {"smiles": "CC(=O)Nc1cccc(-n2c(=O)n(C3CC3)c(=O)c3c(Nc4ccc(I)cc4F)n(C)c(=O)c(C)c32)c1", "note": "[trametinib]", "values": [{"measurement": "TDO mRNA expression", "setting": "TDO [3]; at 100 nM", "value": "downregulated"}, {"measurement": "Kyn production in A172 cells (in words)", "setting": "A172 (TDO)", "value": "decreased Kyn production in a dose-dependent manner"}, {"measurement": "TDO protein expression", "setting": "TDO [7]", "value": "downregulated"}, {"measurement": "Inhibitory activity against rhTDO (in words)", "setting": "rhTDO [6]; cell-free assay", "value": "did not inhibit"}, {"measurement": "ERK1/2 phosphorylation", "setting": "ERK1/2", "value": "inhibition of ERK1/2 phosphorylation"}, {"measurement": "Cell viability of A172 cells (in words)", "setting": "A172 cells", "value": "without reducing cell viability"}]}]}
